p97 ATPase inh – inhibitors of human p97 ATPase, primary screen, biochemical | Transitional endoplasmic reticulum ATPase (Homo sapiens), P55072 | inhibition, % at 8 µM | hit rate 0.42% among 220,000 | recombinant p97 ATPase, Kinase-Glo ATP luminescence, 3 h; in the data active means inhibition above about 15%;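 further: 0% = DMSO vehicle and 100% = wells lacking enzyme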
Wee1 degr inh – Wee1 degradation inhibitors, primary screen, cell-based, HeLa, Wee1K328M-luciferase, luminescence. Wee1-like protein kinase (Homo sapiens), P30291. AID 1321, 2008. HeLa Luc-Wee1K328M stability; 100% = proteasome inhibitor MG132 effect. reporter increase, % at 5 µM. hit rate 1.2% among 220,000;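 active means activation above the mean of all tested compounds plus 3 SD, set per screening run, cut at about 8.8% in these data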;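 further: cells exposed to compound for 20 h before luminescence read; 0% = DMSO alone and 100% = MG132 at 30 µM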
APP 5'UTR act – activators of APP 5'UTR luciferase reporter, primary screen, SH-SY5Y cells. SH-SY5Y APP 5'UTR luciferase reporter, luminescence; zero percent = DMSO vehicle wells. activation, % at 2 µM. hit rate 1% among 190,000. AID 1276, 2008;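 active means activation above a set limit, based on mean plus 3 SD of controls, cut at about 140% in these data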
Mdm2 ligase inh – MDM2-luciferase reporter signal enhancers, primary screen, MDM2 E3 ligase inhibitor project, cell-based, luminescence, 1536-well | cell-based MDM2 ubiquitination luciferase reporter, 2 h; 0 = plate control, 100 = twice control, blank-subtracted | signal enhancement, % at 5 µM | hit rate 0.11% among 210,000;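 active means signal enhancement of 30% or more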;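 further: luminescence tracks abundance of the self-degrading MDM2-luciferase fusion protein; higher signal means inhibition of MDM2 E3 ligase activity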
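system = mammalian cells stably expressing self-ubiquitinating, self-degrading MDM2 E3–luciferase fusion | quantity = 2000 cells per well seeded | incubation = 4 h cell settling then 2 h compound exposure, 37 °C | signal = SteadyLite luminescence, 15 min reagent step | benchmarks = plate control and blank wells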
NF-kB expr up – activators of NF-kB expression in neurons, primary screen, cell-based, HTS; human neuronal cells, NF-kB reporter expression; stronger effect = higher value; fold change at 12.5 µM; hit rate 1.6% among 190,000; in the data active means fold change above about 3.3
STAT1 activator – STAT1 signaling activators, primary screen, cell-based, HTS, luciferase reporter; hit rate 2.6% among 200,000; activation (% of control), % at 5.5 µM; NIH 3T3 STAT1-luciferase reporter, IFN-gamma, luminescence; 100% = IFN-gamma alone, no compound; AID 932, 2007;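 active means activation above the screen-wide mean activation plus 3 SD, cut at about 130% in these data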;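 further: raw ratio to IFN-gamma control signal so 100% means no change and 0% no light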
Wee1 degr conf – Wee1 degradation inhibitors, confirmation, cell-based, HeLa, Wee1K328M-luciferase, luminescence, triplicate. hit rate 4% among 1,100. activation, % at 5 µM. HeLa Luc-Wee1K328M degradation; vehicle 0%, proteasome-blocked wells 100%. shares compounds with Wee1 degr inh. AID 1410, 2008; in the data active means activation above about 8.9%
* marks the source's active call; other numbers are inactive results; . = no result given. Only some compounds are listed: those with a hit (about 4.6% of all), similar ones and a draw of the others.

SMILES	p97 ATPase inh	Wee1 degr inh	APP 5'UTR act	Mdm2 ligase inh	NF-kB expr up	STAT1 activator	Wee1 degr conf
Cc1c(=O)n(OCc2cccc(F)c2)c2ccccc2[n+]1[O-]	1	2	-2	-6	3	97	.
CCn1c(C(C)NC(=O)c2cccs2)n[nH]c1=S (centres undefined)	3	-3	20	-22	1.1	87	.
O=C(CN1N=C(c2ccccc2)CCC1=O)NCCN1CCc2ccccc2C1	-6	13*	-8	.	0.95	92	1
O=C(COC(=O)c1nc(-c2ccccc2)n(-c2cccc(C(F)(F)F)c2)n1)NCc1cccs1	3	3	-1	-11	1.1	102	.
COc1cc(OC)cc(C(=O)Nn2c(C)nc3ccccc3c2=O)c1	2	-3	-1	-16	0.49	101	.
CCN(CC)S(=O)(=O)c1cc(C(=O)N(C)CC(=O)Nc2ccc(Cl)cc2)ccc1Cl	3	12*	-26	11	1.2	92	0
CC(=O)Nc1cccc(CNCc2cccc(NC(C)=O)c2)c1	4	3	11	-8	1.1	90	.
CC(=O)Nc1ccc2nc3ccccc3nc2c1	5	24*	.	-5	.	.	-1
Cn1cnnc1-c1cccc(NC(=O)c2cc(F)c(F)cc2Cl)c1	-3	-1	-7	-7	0.92	102	.
CC(NC(=O)CCl)c1ccccc1Br (centres undefined)	1	2	.	.	.	.	.
CCc1nc(C)cc2c1sc1ccccc12	2	25*	.	6	.	.	1
O=C(NCCO)C(F)(F)C(F)(F)C(F)(F)OC(F)(C(=O)NCCO)C(F)(F)F (centres undefined)	0	12*	17	3	1.1	101	0
COc1ccc2c(c1)c(=O)cc(-c1ccccc1)n2C	-4	11*	24	-11	1.7	108	3
O=C(CCCCn1c(=O)c2ccccc2n(Cc2ccccc2)c1=O)NC1CCN(Cc2ccccc2)CC1	-2	11*	24	-5	0.96	102	0
Cc1cc(NC(=O)COC(=O)C(Cc2ccccc2)NC(=O)c2ccco2)no1 (centres undefined)	-4	21*	8	-31	1.1	95	-2
NCCOc1ccccc1OCCN	0	12*	20	-12	1.1	93	0
COc1ccc(/C=C/C(=O)c2ccccn2)cc1	3	12*	91	10	2.3	127	-1
O=C(NNC(=O)C12CC3CC(CC(C3)C1)C2)[C@@H]1C[C@H]1c1ccccc1	3	20*	1	-10	1.2	105	1
O=C1NC(=S)S/C1=C\c1ccc(SCc2ccccc2)o1	11	-2	.	-11	1.2	100	.
COc1ccc(C(=O)N=c2sc3c(C)ccc(OC)c3n2C)cc1OC	-2	12*	.	-5	.	.	8
Cc1cc(/C=C2\SC(=S)NC2=O)c(C)n1-c1ccccc1	3	15*	.	-29	.	.	4
COc1ccc(NC(=O)c2ccc(Br)o2)cc1	-8	-2	47	.	2.7	122	.
N#Cc1ccc(N/N=C/c2ccccc2)c([N+](=O)[O-])c1	0	0	-32	-11	1.2	100	.
CN(Cc1nccn1C)C(=O)CC1C(=O)NCCN1Cc1cccc(Oc2ccccc2)c1 (centres undefined)	2	12*	24	-5	1.2	109	1
